Source: PubChem BioAssay (Sanford-Burnham Center for Chemical Genomics)
CXCR6 inh: CXCR6 receptor inhibitors, primary screen, cell-based, beta-arrestin, luminescence, CHO-K1 PathHunter, 1536-well; inhibition, % at 20 µM; C-X-C chemokine receptor type 6 (Homo sapiens), O00574; AID 602244, 2012; 360,000 compounds, 0.36% hits; in the data active = inhibition above about 34%, passing the limit was not always enough;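 also: antagonist mode with CXCL16 agonist at 10 nM final; 0% = 10 nM CXCL16 with DMSO and 100% = unstimulated wells without agonist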
Target sequence (O00574 whole entry, looked up): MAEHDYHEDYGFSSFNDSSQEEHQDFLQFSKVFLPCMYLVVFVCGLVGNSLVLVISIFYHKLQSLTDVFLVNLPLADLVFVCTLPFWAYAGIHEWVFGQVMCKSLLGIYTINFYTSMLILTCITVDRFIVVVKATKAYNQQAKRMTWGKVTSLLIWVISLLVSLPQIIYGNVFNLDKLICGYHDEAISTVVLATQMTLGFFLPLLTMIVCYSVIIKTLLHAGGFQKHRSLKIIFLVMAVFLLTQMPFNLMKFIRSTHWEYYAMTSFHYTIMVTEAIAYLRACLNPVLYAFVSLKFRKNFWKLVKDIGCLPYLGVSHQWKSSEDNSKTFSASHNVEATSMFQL
APJ ag: agonists of human apelin receptor APJ, primary screen, CHO-K1 cells, PathHunter beta-arrestin, luminescence; P35414; 0% DMSO wells, 100% apelin; activation, % at 20 µM; 330,000 compounds, 0.11% hits; AID 2520, 2010;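 active = activation more than six SD over the plate average, tested at 20 µM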;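 also: 0% = DMSO alone and 100% = apelin-13 at 10 nM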
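Material: CHO-K1 APJ beta-arrestin complementation cell line; Input: cell density 1000 per well; Incubation: compound stimulation 90 min at 25 °C, detection 60 min; Signal: luminescence from split beta-galactosidase complementation, Galacton Star/Emerald II substrate; Controls: DMSO-only wells as negative, 10 nM Apelin-13 as positive control.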
EBI2 antag: EBI2 receptor antagonists, beta-arrestin recruitment, primary screen, cell-based, luminescence, 7a,25-OHC stimulation, uHTS | G-protein coupled receptor 183 (Homo sapiens), P32249 | 7a,25-OHC stimulated | inhibition, % at 5 µM | 360,000 compounds, 0.81% hits | AID 651636, 2012; in the data active = inhibition above about 38%;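 also: enzyme fragment complementation signal reports receptor beta-arrestin coupling in cells; 0% = agonist plus DMSO wells and 100% = wells without agonist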
APJ antagonist: antagonists of human apelin receptor APJ, primary screen, CHO-K1 cells, beta-arrestin complementation, luminescence | inhibition, % at 20 µM | 330,000 compounds, 0.32% hits;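 active = inhibition above about 40% at 20 µM, limit read from the data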;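 also: cells challenged with 10 nM apelin-13 agonist together with compound; plate controls were apelin-13 plus DMSO wells for no effect and DMSO wells lacking apelin-13 for full effect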
CCR6 antagonist: CCR6 receptor antagonists, primary screen, cell-based, CHO-K1, luminescence, beta-arrestin, uHTS. C-C chemokine receptor type 6 (Homo sapiens), P51684. CHO-K1 CCR6 PathHunter beta-arrestin, CCL20-stimulated. inhibition, % at 20 µM. 340,000 compounds, 0.49% hits;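 active = compounds whose inhibition of the agonist-driven luminescence signal at 20 µM reaches about 50%, limit read from the data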;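 also: cells stimulated with CCL20 at 14 nM final; plate controls were DMSO with CCL20 for no effect and DMSO without agonist for full effect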
APJ antag confirm: APJ antagonists blocking beta-arrestin recruitment, confirmation, cell-based, luminescence, single concentration, uHTS hits; AID 2766, 2010; inhibition, % at 20 µM; shares compounds with APJ antagonist; 950 compounds, 66% hits; antagonist mode; in the data active = inhibition above about 50%
CXCR6 confirm: CXCR6 receptor antagonists, confirmation, cell-based, single concentration, beta-arrestin, luminescence; shares compounds with CXCR6 inh; CHO-K1 CXCR6 PathHunter beta-arrestin; inhibition, % at 20 µM; 700 compounds, 65% hits;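 active = mean inhibition over four retests above 40%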;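 also: receptor stimulated with 10 nM CXCL16 agonist; beta-galactosidase fragment complementation upon beta-arrestin recruitment to receptor; plate controls were CXCL16 plus DMSO for no effect and DMSO without CXCL16 for full effect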
* = called active by the depositor; nt = no result shown. This is a sample that favours compounds with a hit; in the whole collection about 1.5% have one here.

SMILES	CXCR6 inh	APJ ag	EBI2 antag	APJ antagonist	CCR6 antagonist	APJ antag confirm	CXCR6 confirm
O=C(c1ccc(-n2nc(C(F)(F)F)c3c2CCCC3)cc1)N1CCOCC1	47.4*	-1.7	-8.4	-2.3	18.1	nt	-13.6
COC(=O)c1ccc2c(c1)C(C)(C)C(/C=C/c1ccccc1O)=[N+]2C	67.9*	1.2	15.8	62.9*	89.5*	124.2*	93.0*
CCCC(=O)OCCNc1cc(Sc2nc3ccccc3[nH]2)c2nonc2c1[N+](=O)[O-]	94.4*	-6.6	6.6	87.5*	117.9*	126.2*	103.2*
CC(=O)N1CCc2cc(NC(=O)C3(C)CCN3CCc3ccccc3)ccc21 (configuration not stated)	7.5	nt	32.2	nt	nt	nt	nt
Cc1c(Cc2ccc3c(c2)OCO3)sc(NC(=O)c2ccccc2)c1C(N)=O	-2.1	-0.6	6.9	-3.2	11.7	nt	nt
CCOC(=O)C1CCCN(c2c(C(=O)c3ccccc3)cnc3ccc(OC)cc23)C1 (configuration not stated)	70.0*	-11.9	41.1	58.1*	83.0*	95.8*	69.4*
CN1N=C(c2ccc(Cl)cc2)CC(c2ccc(Cl)cc2)C1=O (configuration not stated)	-2.7	0.2	41.3	-1.6	17.1	nt	nt
NC(=Nc1c([N+](=O)[O-])cnc2ccccc12)N1CCOCC1	3.4	nt	0.7	nt	nt	nt	nt
CCSC1(SCC)N=C(N)C2(C#N)C(c3ccccc3)NC3=C(CCC3)C12C#N (configuration not stated)	6.9	-4.1	0.3	-11.2	-15.0	nt	nt
C=CCn1c(=O)c2c(nc3n2CC(C)CN3c2cccc(OC)c2)n(C)c1=O (configuration not stated)	49.3*	-8.0	22.3	48.2*	58.8*	77.1*	51.0*
COc1cc(C2C(C#N)=C(N)Oc3n[nH]c(-c4cccs4)c32)cc(OC)c1O (configuration not stated)	48.6*	-3.8	-4.0	46.9*	59.2*	47.1	51.0*
O=C(Nc1nc(-c2ccccn2)cs1)Nc1ccc(F)cc1F	64.9*	-7.7	36.0	41.5*	66.7*	65.3*	79.4*
COC(=O)c1ccc(C)c(-n2c(=O)n(Cc3ccccc3)c(=O)c3[nH]cnc32)c1	66.5*	-9.5	21.8	60.6*	64.1*	122.2*	48.7*
CC1CCN(c2ccc(C(=O)Nc3ccc4c(c3)OCO4)cc2[N+](=O)[O-])CC1	17.2	-2.9	12.5	22.0	16.9	nt	nt
NC(=O)c1cccc(-c2ccnc3c2CC(C(=O)Nc2ccc(Cl)cc2)O3)c1 (configuration not stated)	-2.5	nt	7.0	nt	nt	nt	nt
Cc1cccc(C(=O)Nc2ccccc2SCC(=O)Nc2ccc(C)c(Cl)c2)c1	-4.7	-0.6	27.6	7.2	-32.5	nt	nt
Cc1ccc(/C=C/c2ccc3cccc(O)c3n2)s1	36.2*	0.9	0.0	-22.5	52.1*	nt	38.2
O=C1Nc2ccccc2C1=Nc1ccc(F)cc1	33.6	-14.0	9.7	48.9*	67.5*	119.0*	nt
CCS(=O)(=O)c1ncc(Cl)c(C(=O)Nc2ccc(S(=O)(=O)N3CCCC(C)C3)cc2)n1 (configuration not stated)	87.2*	-7.7	50.2*	77.7*	94.0*	104.2*	77.9*
CCOc1ccc(/C=C2/SC(=O)NC2=S)cc1	6.5	0.0	-0.5	12.7	21.5	nt	nt
Cc1ccc(CS(=O)(=O)c2ncc(Cl)c(C(=O)Nc3ccc(OC(F)F)cc3)n2)cc1	75.7*	-4.8	42.9	42.1*	71.1*	51.8*	67.3*
CCCCNC(=O)C(NC(=O)c1ccc2ccccc2c1)C(=O)c1ccccc1 (configuration not stated)	nt	nt	2.3	nt	nt	nt	nt
CC1(c2nnnn2-c2ccc3c(c2)OCCO3)CCC(=O)N1CCOc1ccccc1 (configuration not stated)	0.0	nt	-4.1	nt	nt	nt	nt
O=C(c1cc2cc(F)ccc2[nH]1)N1CCc2ccccc2C1	-2.3	-2.9	15.3	-3.7	14.2	nt	nt
O=C(O)c1cccc(NC(=O)c2ccc3c(c2)C(=O)N(CC2CCCO2)C3=O)c1 (configuration not stated)	0.3	-5.6	-2.6	-11.0	2.7	nt	nt
CC(C)(C)OC(=O)N[C@@H](Cc1ccccc1)c1nnc(S(=O)(=O)Cc2ccccc2)o1	nt	-7.7	nt	38.6	nt	nt	nt
